{"source": "ChEMBL document CHEMBL1155974", "about": "“The nucleoside analogue D-carba T blocks HIV-1 reverse transcription” (J Med Chem, 2009)", "key": {"[1]": {"molecular_target": "Human immunodeficiency virus type 1 reverse transcriptase (Human immunodeficiency virus 1) (UniProt Q72547)", "assay": "Inhibition of HIV1 reverse transcriptase-mediated viral DNA synthesis at 10 uM by PAGE"}, "[2]": {"assay": "Cytotoxicity against human GHOST cells at 5% (w/v) after 48 hrs by XTT assay", "assay_type": "cell-based", "method_in_brief": "(§1)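 Cells (TZM, GHOST, HuT-CCR5) incubated 48 h with five dilutions of compound; XTT substrate then added for a further 4–5 h, and viability read from conversion of the dye by live cells. Hydroxypropyl-β-cyclodextrin served as positive control for killing.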"}, "TZM [3]": {"test_system": "TZM", "assay": "Cytotoxicity against human TZM cells at 5% (w/v) after 48 hrs by XTT assay", "assay_type": "cell-based", "method_in_brief": "as §1"}, "[4]": {"assay": "Cytotoxicity against human Hut/CCR5 cells at 5% (w/v) after 48 hrs by XTT assay", "assay_type": "cell-based", "details": "hut/ccr5, 48 h", "method_in_brief": "as §1"}, "[5]": {"assay": "Cytotoxicity against human Hut/CCR5 cells up to 10 uM after 48 hrs by XTT assay", "details": "hut/ccr5, 48 h"}, "[6]": {"assay": "Cytotoxicity against human GHOST cells up to 10 uM after 48 hrs by XTT assay"}, "TZM [7]": {"test_system": "TZM", "assay": "Cytotoxicity against human TZM cells up to 10 uM after 48 hrs by XTT assay"}, "[8]": {"assay": "Inhibition of HIV1 reverse transcriptase SSGR/T215Y mutant-mediated viral DNA synthesis in human HOS cells assessed as luciferase activity treated 3 hrs before infection measured after 48 hrs by luminescence assay", "assay_type": "cell-based", "details": "Human immunodeficiency virus 1, HOS", "method_in_brief": "(§2)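 Single-cycle infection with a VSV-G-pseudotyped, Env-deleted HIV-1 luciferase vector carrying wt or NRTI-resistant RT, made by calcium phosphate transfection of 293 cells, harvested at 48 h and diluted 1:5. HOS or HSV-TK-expressing HOS 313 cells were seeded at 4000/well, pretreated with compound for 3 h, then infected for 48 h. Luciferase was normalized to untreated infection of the same RT variant. IC50 came from a four-parameter sigmoidal fit.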"}, "[9]": {"assay": "Inhibition of HIV1 reverse transcriptase M41L/D67N/K70R/T215Y/K219Q mutant-mediated viral DNA synthesis in human HOS cells assessed as luciferase activity treated 3 hrs before infection measured after 48 hrs by luminescence assay", "assay_type": "cell-based", "details": "Human immunodeficiency virus 1, HOS", "method_in_brief": "as §2"}, "[10]": {"assay": "Inhibition of HIV1 reverse transcriptase M41L/D67N/K70R/T215Y/K219Q mutant-mediated viral DNA synthesis in human HOS-313 cells expressing HSV thymidine kinase assessed as luciferase activity treated 3 hrs before infection measured after 48 hrs by luminescence assay", "assay_type": "cell-based", "details": "Human immunodeficiency virus 1, HOS-313", "method_in_brief": "as §2"}, "HIV-1 M:B_Lai": {"test_system": "HIV-1 M:B_Lai", "assay": "Antiviral activity against HIV1 LAI infected in human TZM cells assessed as inhibition of viral replication", "assay_type": "functional, organism-based", "details": "Human immunodeficiency virus 1, LAI", "method_in_brief": "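Single-cycle inhibition assay in TZM (HeLa-derived indicator) cells infected with replication-competent wild-type HIV-1 LAI across a range of compound concentrations; IC50 reported.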"}, "[11]": {"molecular_target": "Human immunodeficiency virus type 1 reverse transcriptase (Human immunodeficiency virus 1) (UniProt Q72547)", "assay": "Ratio of IC50 for inhibition of HIV1 wild type reverse transcriptase-mediated viral DNA synthesis in human HOS cells to IC50 for inhibition of HIV1 wild type reverse transcriptase-mediated viral DNA synthesis in human HOS-313 cells expressing HSV thymidine kinase", "assay_type": "cell-based", "method_in_brief": "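VSV-G-pseudotyped single-round HIV-1 luciferase vector (wt RT) made in 293 cells. HOS or HSV-TK-expressing HOS 313 cells, 4000/well, were pretreated 3 h with compound, infected 48 h, and luminescence read. Activity was normalized to untreated infections, and IC50 was taken from a four-parameter sigmoidal fit in each line.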"}, "[12]": {"assay": "Inhibition of HIV1 reverse transcriptase SSGR/T215Y mutant-mediated viral DNA synthesis in human HOS-313 cells expressing HSV thymidine kinase assessed as luciferase activity treated 3 hrs before infection measured after 48 hrs by luminescence assay", "assay_type": "cell-based", "details": "Human immunodeficiency virus 1, HOS-313", "method_in_brief": "as §2"}, "[13]": {"molecular_target": "Human immunodeficiency virus type 1 reverse transcriptase (Human immunodeficiency virus 1) (UniProt Q72547)", "assay": "Inhibition of HIV1 reverse transcriptase-mediated viral DNA synthesis at 5 uM using TA template by PAGE in presence of thymidine triphosphate", "method_in_brief": "(§3)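 Competition primer-extension: labeled primer on DNA or RNA template of identical sequence (RNA reactions supplemented with RNase inhibitor), HIV-1 RT (1.0 µg), 10.0 µM each dATP/dCTP/dGTP. TTP:analog triphosphate at 1:5 or 1:1, totalling 10.0 µM; 37°, timed intervals, EDTA stop, 15% sequencing gel to score pausing.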"}, "[14]": {"molecular_target": "Human immunodeficiency virus type 1 reverse transcriptase (Human immunodeficiency virus 1) (UniProt Q72547)", "assay": "Inhibition of HIV1 reverse transcriptase-mediated viral DNA synthesis at 5 uM using UA template by PAGE in presence of thymidine triphosphate", "method_in_brief": "as §3"}}, "note": "Active and inactive are the calls of the source. The rule behind the calls is not given here."}
{"smiles": "Cc1cn([C@H]2CC[C@@H](COP(=O)(O)OP(=O)(O)OP(=O)(O)O)O2)c(=O)[nH]c1=O", "values": [{"measurement": "inhibition", "setting": "[1]", "value": "Active"}]}
{"smiles": "CC(O)COC[C@H]1O[C@@H]2O[C@H]3[C@H](O)[C@@H](O)[C@@H](O[C@H]4[C@H](O)[C@@H](O)[C@@H](O[C@H]5[C@H](O)[C@@H](O)[C@@H](O[C@H]6[C@H](O)[C@@H](O)[C@@H](O[C@H]7[C@H](O)[C@@H](O)[C@@H](O[C@H]8[C@H](O)[C@@H](O)[C@@H](O[C@H]1[C@H](O)[C@H]2O)O[C@@H]8COCC(C)O)O[C@@H]7COCC(C)O)O[C@@H]6COCC(C)O)O[C@@H]5COCC(C)O)O[C@@H]4COCC(C)O)O[C@@H]3COCC(C)O", "note": "(stereo partly drawn) [2-HYDROXYPROPYL-BETA-CYCLODEXTRIN]", "values": [{"measurement": "Activity", "setting": "[2]", "value": "> 50", "unit": "%"}, {"measurement": "Activity", "setting": "TZM [3]", "value": "> 50", "unit": "%"}, {"measurement": "Activity", "setting": "[4]", "value": "> 50", "unit": "%"}]}
{"smiles": "Cc1cccc2c1OP(=O)(OC[C@H]1C[C@@H](n3cc(C)c(=O)[nH]c3=O)C[C@@H]1O)OC2", "note": "(some centres not stated)", "values": [{"measurement": "Activity", "setting": "[5]", "value": "Non-toxic"}, {"measurement": "Activity", "setting": "[6]", "value": "Non-toxic"}, {"measurement": "Activity", "setting": "TZM [7]", "value": "Non-toxic"}]}
{"smiles": "Cc1cn([C@H]2C[C@H](O)[C@@H](COP(=O)(O)OP(=O)(O)OP(=O)(O)O)O2)c(=O)[nH]c1=O", "values": [{"measurement": "inhibition", "setting": "[1]", "value": "inactive"}]}
{"smiles": "Cc1cn([C@H]2C[C@H](N=[N+]=[N-])[C@@H](CO)O2)c(=O)[nH]c1=O", "note": "[ZIDOVUDINE]", "values": [{"measurement": "IC50", "setting": "[8]", "value": 39.6, "unit": "nM"}, {"measurement": "IC50", "setting": "[9]", "value": 20.1, "unit": "nM"}]}
{"smiles": "Cc1cn([C@@H]2C[C@H](CO)[C@@H](O)C2)c(=O)[nH]c1=O", "values": [{"measurement": "IC50", "setting": "[10]", "value": 870, "unit": "nM"}, {"measurement": "IC50", "setting": "[8]", "value": 4600, "unit": "nM"}, {"measurement": "IC50", "setting": "HIV-1 M:B_Lai", "value": 50, "unit": "nM"}, {"measurement": "Ratio IC50", "setting": "[11]", "value": 4}, {"measurement": "Activity", "setting": "[5]", "value": "Non-toxic"}, {"measurement": "IC50", "setting": "[9]", "value": 1300, "unit": "nM"}, {"measurement": "Activity", "setting": "[6]", "value": "Non-toxic"}, {"measurement": "Activity", "setting": "TZM [7]", "value": "Non-toxic"}, {"measurement": "IC50", "setting": "[12]", "value": 1000, "unit": "nM"}]}
{"smiles": "Cc1cn([C@@H]2C[C@H](COP(=O)(O)OP(=O)(O)OP(=O)(O)O)[C@@H](O)C2)c(=O)[nH]c1=O", "values": [{"measurement": "inhibition", "setting": "[13]", "value": "inactive"}, {"measurement": "inhibition", "setting": "[1]", "value": "Active"}, {"measurement": "inhibition", "setting": "[14]", "value": "Active"}]}
